Measured values reported in ChEMBL document CHEMBL1144110, “Triterpene saponins and lignans from the roots of Pulsatilla chinensis and their cytotoxic activity against HL-60 cells” (J Nat Prod, 1999).
In brackets after ≈: the same amount, converted by molar mass.

Tested on: HL-60
Assay: Cytotoxicity against human HL-60 cells after 72 hrs by MTT assay
Type: functional, cell-based
Conditions: HL-60, 72 h
How it was run: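 HL-60 human promyelocytic leukemia cells grown in RPMI 1640 with 10% FBS, L-glutamine and penicillin/streptomycin. Seeded at 3 × 10^4 cells/mL and preincubated 24 h at 37 °C in 5% CO2. Samples added in EtOH–H2O (1:1) at final 0.0001–50 µg/mL, with vehicle controls, for 72 h. MTT then 4 h, formazan dissolved in DMSO, read at 550 nm. IC50 taken from dose-response curves of samples giving >50% inhibition at 10 µg/mL.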

| SMILES | IC50 |
| --- | --- |
| C[C@@H]1O[C@@H](O[C@H]2[C@H](O[C@H]3CC[C@]4(C)[C@H]5CC=C6[C@@H]7CC(C)(C)CC[C@]7(C(=O)O)CC[C@@]6(C)[C@]5(C)CC[C@H]4C3(C)C)OC[C@H](O)[C@@H]2O)[C@H](O)[C@H](O[C@@H]2O[C@H](CO)[C@@H](O[C@@H]3O[C@H](CO)[C@@H](O)[C@H](O)[C@H]3O)[C@H](O)[C@H]2O)[C@H]1O | 2.6 µg/mL (≈ 2.45 µM) |
| CC1(C)CC[C@]2(C(=O)O)CC[C@]3(C)C(=CC[C@@H]4[C@@]5(C)CC[C@H](O[C@@H]6OC[C@H](O[C@@H]7O[C@H](CO)[C@@H](O)[C@H](O)[C@H]7O)[C@H](O)[C@H]6O)[C@@](C)(CO)[C@@H]5CC[C@]43C)[C@@H]2C1 | > 10 µg/mL |
| C[C@@H]1O[C@@H](O[C@H]2[C@H](O[C@H]3CC[C@]4(C)[C@H]5CC=C6[C@@H]7CC(C)(C)CC[C@]7(C(=O)O)CC[C@@]6(C)[C@]5(C)CC[C@H]4C3(C)C)OC[C@H](O)[C@@H]2O)[C@H](O)[C@H](O[C@@H]2O[C@H](CO)[C@@H](O)[C@H](O)[C@H]2O)[C@H]1O | 3.6 µg/mL (≈ 4.01 µM) |
| C[C@@H]1O[C@@H](O[C@H]2[C@H](O[C@H]3CC[C@@]4(C)[C@@H](CC[C@]5(C)[C@@H]4CC=C4[C@@H]6CC(C)(C)CC[C@]6(C(=O)O)CC[C@]45C)[C@]3(C)CO)OC[C@H](O)[C@@H]2O)[C@H](O)[C@H](O[C@@H]2O[C@H](CO)[C@@H](O)[C@H](O)[C@H]2O)[C@H]1O | 7.8 µg/mL (≈ 8.54 µM) |
| C[C@@H]1O[C@@H](O[C@H]2[C@H](O[C@H]3CC[C@]4(C)[C@H]5CC=C6[C@@H]7CC(C)(C)CC[C@]7(C(=O)O)CC[C@@]6(C)[C@]5(C)CC[C@H]4C3(C)C)OC[C@H](O)[C@@H]2O)[C@H](O)[C@H](O)[C@H]1O | 4.4 µg/mL (≈ 5.99 µM) |
| COC(=O)[C@]12CCC(C)(C)C[C@H]1C1=CC[C@@H]3[C@@]4(C)CC[C@H](O[C@@H]5OC[C@H](O)[C@H](O)[C@H]5O[C@@H]5O[C@@H](C)[C@H](O)[C@@H](O[C@@H]6O[C@H](CO)[C@@H](O[C@@H]7O[C@H](CO)[C@@H](O)[C@H](O)[C@H]7O)[C@H](O)[C@H]6O)[C@H]5O)C(C)(C)[C@@H]4CC[C@@]3(C)[C@]1(C)CC2 | 7.8 µg/mL (≈ 7.27 µM) |
| COC(=O)[C@]12CCC(C)(C)C[C@H]1C1=CC[C@@H]3[C@@]4(C)CC[C@H](O[C@@H]5OC[C@H](O)[C@H](O)[C@H]5O[C@@H]5O[C@@H](C)[C@H](O)[C@@H](O[C@@H]6O[C@H](CO)[C@@H](O)[C@H](O)[C@H]6O)[C@H]5O)[C@@](C)(CO)[C@@H]4CC[C@@]3(C)[C@]1(C)CC2 | 8 µg/mL (≈ 8.63 µM) |
| C[C@@H]1O[C@@H](O[C@H]2[C@H](O[C@H]3CC[C@]4(C)[C@H]5CC=C6[C@@H]7CC(C)(C)CC[C@]7(C(=O)O)CC[C@@]6(C)[C@]5(C)CC[C@H]4C3(C)C)OC[C@H](O[C@@H]3O[C@H](CO)[C@@H](O)[C@H](O)[C@H]3O)[C@@H]2O)[C@H](O)[C@H](O[C@@H]2O[C@H](CO)[C@@H](O[C@@H]3O[C@H](CO)[C@@H](O)[C@H](O)[C@H]3O)[C@H](O)[C@H]2O)[C@H]1O | 2.7 µg/mL (≈ 2.21 µM) |
| COc1cc([C@@H]2OC[C@@H]3[C@H]2CO[C@H]3c2ccc(O)c(OC)c2)ccc1O [(+)-PINORESINOL] | > 10 µg/mL |
| C[C@@H]1O[C@@H](O[C@H]2[C@H](O[C@H]3CC[C@@]4(C)[C@@H](CC[C@]5(C)[C@@H]4CC=C4[C@@H]6CC(C)(C)CC[C@]6(C(=O)O)CC[C@]45C)[C@]3(C)CO)OC[C@H](O)[C@@H]2O)[C@H](O)[C@H](O)[C@H]1O [ALPHA-HEDERIN] | 7.1 µg/mL (≈ 9.45 µM) |
| COc1cc([C@@H]2c3cc4c(c(O)c3C[C@H]3COC(=O)[C@@H]32)OCO4)cc(OC)c1OC [BETA-PELTATIN A] | 0.0052 µg/mL (≈ 0.0125 µM) |
| COc1cc([C@@H]2c3cc4c(cc3[C@@H](O[C@@H]3O[C@@H]5CO[C@@H](C)O[C@H]5[C@H](O)[C@H]3O)[C@H]3COC(=O)[C@H]23)OCO4)cc(OC)c1O [ETOPOSIDE] | 0.3 µg/mL (≈ 0.51 µM) |
| C[C@@H]1O[C@@H](O[C@H]2[C@H](O[C@H]3CC[C@]4(C)[C@H]5CC=C6[C@@H]7CC(C)(C)CC[C@]7(C(=O)O)CC[C@@]6(C)[C@]5(C)CC[C@H]4C3(C)C)OC[C@H](O[C@@H]3O[C@H](CO)[C@@H](O)[C@H](O)[C@H]3O)[C@@H]2O)[C@H](O)[C@H](O)[C@H]1O [HEDERACOLCHISIDE A1] | 2.3 µg/mL (≈ 2.56 µM) |
| C[C@@H]1O[C@@H](O[C@H]2[C@H](O[C@H]3CC[C@@]4(C)[C@@H](CC[C@]5(C)[C@@H]4CC=C4[C@@H]6CC(C)(C)CC[C@]6(C(=O)O)CC[C@]45C)[C@]3(C)CO)OC[C@H](O[C@@H]3O[C@H](CO)[C@@H](O)[C@H](O)[C@H]3O)[C@@H]2O)[C@H](O)[C@H](O)[C@H]1O [HEDERACOLCHISIDE A] | 3.8 µg/mL (≈ 4.16 µM) |
| CC1(C)CC[C@]2(C(=O)O)CC[C@]3(C)C(=CC[C@@H]4[C@@]5(C)CC[C@H](O)C(C)(C)[C@@H]5CC[C@]43C)[C@@H]2C1 [OLEANOLIC_ACID] | > 50 µg/mL |
